Assay results as given in PubChem BioAssay.
The source made the active and inactive calls. Unless noted, no stated cut-off is given here; in the data, active means inhibition above about 30%; inactive means the rest.

Experiments:
[1] = Her2 expression decrease, cell viability multiplex – SKBR3 breast tumor cells, AlphaScreen, ATP viability, primary screen (AID 461;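 active means Her2 level under about 52% in both replicate screens, with viability over 70% of control, limit read from the data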;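 on Her2 level: lower value means less Her2 protein in the cells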;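 on viability: percent of carrier control wells set as 100% viability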); settings: SKBR3 Her2 protein level, 18-24 h, measured here: SKBR3 viability, ATP luminescence, at 10 µM
[2] = target: Receptor tyrosine-protein kinase erbB-2 (Homo sapiens) (UniProt P04626); assay: as above; settings: 18-24 h, at 10 µM, stronger effect = lower value
[3] = reduced viability of SK-BR-3 breast cancer cells – cell-based, 24 h, human, pilot screen (AID 572;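 active means viability at or below 10% of carrier control in both of two separate runs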;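 further: compound exposure lasted between 18 and 24 h rather than exactly 24 h; 100% = carrier-treated control wells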); settings: SK-BR-3 viability, CellTiter-Glo luminescence, at 10 µM, stronger effect = lower value
[4] = HUVEC growth inhibition – cell-based, human, primary screen (AID 575;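 active means viability at or below 30% in both replicate assays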;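 further: 100% = median of untreated cell wells with 0.1% DMSO on each plate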); settings: HUVEC proliferation, CellTiter-Glo luminescence, 72 h; at 10 µM; stronger effect = lower value
Outline: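 Test system: primary human umbilical vein endothelial cells; medium: endothelial basal medium with 2% FBS plus growth supplements; dosing: 10 µM compound only; times: 72 h treatment at 37 °C; signal: CTG luminescence; read-out: % viability relative to median vehicle-well signal on each plate; control set: vehicle and MePR control wells; plate: 384-well, collagen-coated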

[5] = H69AR cell proliferation blockers – human, duplicate replicates, primary screen (AID 580;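 active means viability at or under a set limit in both replicates, limit being median viability minus 3 SD, cut at about 48% in these data, passing the limit was not always enough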;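 further: 100% = mean luminescence of untreated wells and 0% = no signal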); settings: H69AR lung tumor cells viability, ATP luminescence, 72 h; at 10 µM; stronger effect = lower value
[6] = MRP1 drug-resistance reversers in H69AR cells – cell-based, doxorubicin co-treatment, pilot screen (AID 601;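 active means viability loss from added drug above about 55%, and viability with drug at most 40%, in both replicates, limit read from the data, passing the limit was not always enough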); settings: CellTiter-Glo, 72 h, at 10 µM; for differential viability (reversal): stronger effect = higher value
[7] = yeast transport mutant growth inhibition pilot in 384-well plates, post-Golgi transport modulator project (AID 636; in the data active means inhibition above about 31%); settings: absorbance 615 nm, about 18 h, stronger effect = higher value
[8] = growth suppression of yeast trafficking mutant, preliminary HTS, modulators of trafficking downstream of Golgi apparatus project, 1536-format plate, OD 615 nm (AID 637); settings: yeast transport mutant growth, absorbance 615 nm, 18 h; stronger effect = higher value
[9] = H69AR cells + 2 uM doxorubicin, measured here: viability with 2 uM doxorubicin, stronger effect = lower value
[10] = H69AR cells, compound alone cytotoxicity

Receptor tyrosine-protein kinase erbB-2 (Homo sapiens), sequence (P04626 whole entry, looked up): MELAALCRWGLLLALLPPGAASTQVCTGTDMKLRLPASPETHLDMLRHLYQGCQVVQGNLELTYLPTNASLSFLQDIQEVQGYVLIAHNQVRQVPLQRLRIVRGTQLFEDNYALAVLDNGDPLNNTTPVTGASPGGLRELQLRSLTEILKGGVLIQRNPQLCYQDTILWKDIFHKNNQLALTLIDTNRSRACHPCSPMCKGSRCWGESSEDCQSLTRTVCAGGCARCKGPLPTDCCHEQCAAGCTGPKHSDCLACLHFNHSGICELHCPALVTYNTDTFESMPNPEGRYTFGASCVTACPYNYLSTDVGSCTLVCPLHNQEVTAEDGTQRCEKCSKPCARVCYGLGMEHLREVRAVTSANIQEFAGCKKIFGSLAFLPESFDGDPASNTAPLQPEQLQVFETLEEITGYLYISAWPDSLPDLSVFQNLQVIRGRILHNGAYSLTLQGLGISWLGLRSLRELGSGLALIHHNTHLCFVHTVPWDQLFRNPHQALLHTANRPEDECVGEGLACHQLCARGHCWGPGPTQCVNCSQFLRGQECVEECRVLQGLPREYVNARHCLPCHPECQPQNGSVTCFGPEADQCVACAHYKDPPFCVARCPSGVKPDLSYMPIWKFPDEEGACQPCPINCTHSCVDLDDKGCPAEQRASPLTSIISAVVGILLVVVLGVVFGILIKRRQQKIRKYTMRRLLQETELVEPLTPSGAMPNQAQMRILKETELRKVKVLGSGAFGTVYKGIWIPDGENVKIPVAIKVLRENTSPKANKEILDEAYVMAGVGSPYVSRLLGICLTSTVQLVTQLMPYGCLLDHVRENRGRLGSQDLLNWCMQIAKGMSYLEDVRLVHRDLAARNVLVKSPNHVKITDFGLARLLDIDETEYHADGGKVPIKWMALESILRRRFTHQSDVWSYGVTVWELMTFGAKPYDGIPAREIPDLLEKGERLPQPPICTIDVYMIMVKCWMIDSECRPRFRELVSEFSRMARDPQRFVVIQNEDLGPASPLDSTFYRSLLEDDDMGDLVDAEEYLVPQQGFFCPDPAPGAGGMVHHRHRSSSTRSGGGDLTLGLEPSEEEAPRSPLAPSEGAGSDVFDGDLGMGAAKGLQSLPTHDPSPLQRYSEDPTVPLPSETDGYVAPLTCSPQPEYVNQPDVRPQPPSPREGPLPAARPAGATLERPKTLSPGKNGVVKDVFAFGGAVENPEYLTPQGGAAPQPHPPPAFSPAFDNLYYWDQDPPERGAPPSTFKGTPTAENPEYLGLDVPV

| Structure (SMILES) | viability [1] [%] | Her2 level [2] | viability [3] | viability [4] | viability [5] | differential viability (reversal) ([6]; H69AR cells + 2 uM doxorubicin) | viability [6, 9] [%] | viability [6, 10] [%] | inhibition [7] | inhibition [8] |
| --- | --- | --- | --- | --- | --- | --- | --- | --- | --- | --- |
| CCOP(=O)(c1ccc(N(C)C)cc1)C(O)c1cc(OC)c(OC)c(OC)c1 (stereo not given) | 76.5 | 80% (inactive) | 76.5% (inactive) | 80.6% (inactive) | 87.4% (inactive) | -0.05% (inactive) | 87.4 | 87.4 | -3.68% (inactive) | -2.38% (inactive) |
| CSc1ccc(S(=O)(=O)Nc2cccc(F)c2)cc1 | 96 | 76% (inactive) | 96% (inactive) | 97.7% (inactive) | 97.3% (inactive) | -0.325% (inactive) | 97.6 | 97.3 | -5.26% (inactive) | -5.33% (inactive) |
| CNC(=O)Nc1cccc(C(F)(F)F)c1 | 105 | 82.5% (inactive) | 105% (inactive) | 93% (inactive) | 93.6% (inactive) | -6.37% (inactive) | 100 | 93.6 | -4.08% (inactive) | 0% (inactive) |
| COc1cc(OC)cc(C(=O)NCc2n[nH]c(=S)n2-c2ccccc2OC)c1 | 97 | 88% (inactive) | 97% (inactive) | 109% (inactive) | 89.4% (inactive) | 0.11% (inactive) | 89.3 | 89.4 | -7.16% (inactive) | -1.33% (inactive) |
| CCOc1ccccc1NC(=O)N1CCCC1C(=O)Nc1nnc(CC)s1 (stereo not given) | 94 | 88% (inactive) | 94% (inactive) | 89.7% (inactive) | 109% (inactive) | 20% (inactive) | 88.8 | 109 | -5.95% (inactive) | -0.83% (inactive) |
| Cc1ccc(-c2noc(C3CCCN(C(=O)c4ccccc4)C3)n2)o1 (stereo not given) | 86 | 95% (inactive) | 86% (inactive) | 94.8% (inactive) | 95.1% (inactive) | 4.09% (inactive) | 91 | 95.1 | -5.66% (inactive) | 0.33% (inactive) |
| CCOC(=O)N1CCN(C(=O)c2csc3c2CCCCC3)CC1 | 93.5 | 112% (inactive) | 93.5% (inactive) | 94.9% (inactive) | 90.8% (inactive) | -1.73% (inactive) | 92.5 | 90.8 | 0.51% (inactive) | -13.7% (inactive) |
| CCOC(=O)c1cc2sc(C)cc2n1C(C)C(=O)OCC (stereo not given) | 97.5 | 79% (inactive) | 97.5% (inactive) | 95.8% (inactive) | 86.3% (inactive) | -6.21% (inactive) | 92.5 | 86.3 | -3.6% (inactive) | 1.8% (inactive) |
| Cc1cc(C(=O)NCCN2CCN(c3cccc(Cl)c3)CC2)n(-c2ccccc2)n1 | 98 | 91.5% (inactive) | 98% (inactive) | 42.3% (inactive) | 23.7% (active) | -24.5% (inactive) | 48.2 | 23.7 | -4.8% (inactive) | -1.48% (inactive) |
| CCc1nc(C)c(C#N)c2cc(OC)c(OC)cc12 | 103 | 90% (inactive) | 103% (inactive) | 77.8% (inactive) | 82.4% (inactive) | 8.46% (inactive) | 74 | 82.4 | -0.91% (inactive) | 3.93% (inactive) |
| O=S(=O)(NCC1CCCO1)c1cc(Cl)ccc1Br (stereo not given) | 87.5 | 121% (inactive) | 87.5% (inactive) | 109% (inactive) | 96.5% (inactive) | 2.42% (inactive) | 94.1 | 96.5 | 3.25% (inactive) | 4% (inactive) |
| Cc1cc(-c2ccccc2)c(C#N)c(N)n1 | 114 | 91% (inactive) | 114% (inactive) | 81.9% (inactive) | 99.3% (inactive) | 6.5% (inactive) | 92.8 | 99.3 | -2.3% (inactive) | -0.98% (inactive) |
| CC1=C(c2ccc(Cl)cc2)[N+](=O)C(C)(C)N1[O-] | 99.5 | 95.5% (inactive) | 99.5% (inactive) | 110% (inactive) | 89.6% (inactive) | -4.19% (inactive) | 93.8 | 89.6 | -4.52% (inactive) | -10.2% (inactive) |
| O=[n+]1c2c(n([O-])c3c1CCCC3)CCCC2 | 108 | 91% (inactive) | 108% (inactive) | 93.9% (inactive) | 88.6% (inactive) | -8.33% (inactive) | 96.9 | 88.6 | -0.65% (inactive) | 7.38% (inactive) |
